Measurements as given in paper PMC12334608 (Nature Communications, 2025).
Residue numbers refer to the chain shown, from its start.

What was measured:
ACOX-1.1 [1] = molecular target: T1, ACOX-1.1 (Caenorhabditis elegans, UniProt O62140); test: Enzyme-coupled kinetic assay, wild-type ACOX-1.1 as purified; assay type: biochemical, C. elegans
T1 sequence (O62140 1-674): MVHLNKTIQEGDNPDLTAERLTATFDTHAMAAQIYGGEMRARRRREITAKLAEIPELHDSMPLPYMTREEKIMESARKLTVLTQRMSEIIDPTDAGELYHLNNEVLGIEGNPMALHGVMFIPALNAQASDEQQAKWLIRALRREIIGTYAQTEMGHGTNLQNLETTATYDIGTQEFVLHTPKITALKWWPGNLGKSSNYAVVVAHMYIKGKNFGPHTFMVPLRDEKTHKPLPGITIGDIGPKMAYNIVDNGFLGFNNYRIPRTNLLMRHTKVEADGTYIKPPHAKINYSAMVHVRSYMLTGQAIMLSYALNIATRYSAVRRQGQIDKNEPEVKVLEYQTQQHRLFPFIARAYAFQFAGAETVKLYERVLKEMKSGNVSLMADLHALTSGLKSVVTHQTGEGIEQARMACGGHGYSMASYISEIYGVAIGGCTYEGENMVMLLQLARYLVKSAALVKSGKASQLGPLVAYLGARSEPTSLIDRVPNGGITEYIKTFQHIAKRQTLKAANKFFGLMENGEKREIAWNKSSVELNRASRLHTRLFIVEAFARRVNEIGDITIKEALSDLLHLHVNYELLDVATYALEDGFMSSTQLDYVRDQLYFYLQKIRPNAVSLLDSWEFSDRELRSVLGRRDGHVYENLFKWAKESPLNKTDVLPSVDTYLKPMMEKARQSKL

ACOX-1.1(H396G) = test: Enzyme-coupled kinetic assay, ACOX-1.1; assay type: biochemical, C. elegans; conditions: 10 μM FAD, various ATP
Summary of the method: (§1)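 Coupled H2O2 assay on a plate reader using the mutant enzyme (250 nM final). […] Peroxide was coupled through 4-aminoantipyrine (0.82 mM final), phenol (10.6 mM final) and peroxidase, read at 500 nm. Substrate was 25 µM lauroyl-CoA in 50 mM Tris-HCl pH 7.5, 150 mM NaCl, 10 mM MgCl2. Initial rate was taken over a 30 s window at 25–26 °C.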

ACOX-1.1(R536E) = test: Enzyme-coupled kinetic assay, ACOX-1.1; assay type: biochemical, C. elegans; conditions: 10 μM FAD, various ATP
Summary of the method: as §1

ACOX-1.1(R343A) = molecular target: T2, ACOX-1.1(R343A) (Caenorhabditis elegans, UniProt O62140, R343A); test: Enzyme-coupled kinetic assay, ACOX-1.1; assay type: biochemical, C. elegans; conditions: varying ATP
T2 sequence (O62140 1-674 R343A): T1 sequence (O62140 1-674) with R343A

ACOX-1.1(R295A) = molecular target: T3, ACOX-1.1(R295A) (Caenorhabditis elegans, UniProt O62140, R295A); test: Enzyme-coupled kinetic assay, ACOX-1.1; assay type: biochemical, C. elegans
T3 sequence (O62140 1-674 R295A): T1 sequence (O62140 1-674) with R295A

ACOX-1.1 [2] = molecular target: T1, ACOX-1.1; test: Analysis of enzyme activity; assay type: biochemical, C. elegans; conditions: 10 μM FAD, 350 μM ATP
ACOX-1.1 [3] = molecular target: T1, ACOX-1.1; test: ATP hydrolysis by HPLC; assay type: biochemical, C. elegans; conditions: 1 h incubation
[4] = molecular target: aspartate transcarbamoylase; conditions: read-out: KD of the high-affinity ATP site; ATP-activated aspartate transcarbamoylase; cited from earlier work

## Nc1ncnc2c1ncn2[C@@H]1O[C@H](COP(=O)(O)OP(=O)(O)OP(=O)(O)O)[C@@H](O)[C@H]1O [ATP]
ACOX-1.1 [1]
  EC50: 249 µM
ACOX-1.1(H396G)
  response of enzyme activity to ATP: do not respond to ATP
ACOX-1.1(R536E)
  response of enzyme activity to ATP: do not respond to ATP
ACOX-1.1(R343A)
  influence of ATP on the activity of the enzyme: no influence on the activity of the enzyme
ACOX-1.1(R295A)
  response of enzyme activity to ATP: do not respond to ATP
ACOX-1.1 [2]
  effect on rate of product formation (HPLC): increases the rate of product formation
ACOX-1.1 [3]
  hydrolysis of ATP by ACOX-1.1: not hydrolyzed by ACOX-1.1
[4]
  Kd: 100 to 200 µM
